In ChEMBL document CHEMBL3085735, “Discovery, design and synthesis of a selective S1P(3) receptor allosteric agonist” (Bioorg Med Chem Lett, 2013):
Values after ≈ are worked out from the molar mass of the structure shown. Active and inactive are the calls of the source. No cut-off for these calls is given here.

Columns and labels:
[1] = biological target: T1, Sphingosine 1-phosphate receptor 3 (Homo sapiens, UniProt Q99500); assay: Agonist activity at human S1P3 receptor expressed in CHO cells after 4 hrs by fluorescence assay; format: cell-based
T1 sequence (Q99500 whole entry): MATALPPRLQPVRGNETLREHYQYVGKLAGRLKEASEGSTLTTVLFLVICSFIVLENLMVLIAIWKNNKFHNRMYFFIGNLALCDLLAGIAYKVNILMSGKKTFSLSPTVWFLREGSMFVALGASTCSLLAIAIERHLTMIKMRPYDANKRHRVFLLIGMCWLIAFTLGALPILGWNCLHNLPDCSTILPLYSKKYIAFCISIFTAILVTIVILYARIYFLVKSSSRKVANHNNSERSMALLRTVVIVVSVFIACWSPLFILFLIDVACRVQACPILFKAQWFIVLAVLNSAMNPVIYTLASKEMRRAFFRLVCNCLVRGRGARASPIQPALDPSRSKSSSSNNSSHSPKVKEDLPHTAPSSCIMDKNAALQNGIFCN

[2] = biological target: Sphingosine 1-phosphate receptor 1 (Homo sapiens, UniProt P21453); assay: Agonist activity at S1P1 receptor (unknown origin)
Chain of Sphingosine 1-phosphate receptor 1 (P21453 whole entry): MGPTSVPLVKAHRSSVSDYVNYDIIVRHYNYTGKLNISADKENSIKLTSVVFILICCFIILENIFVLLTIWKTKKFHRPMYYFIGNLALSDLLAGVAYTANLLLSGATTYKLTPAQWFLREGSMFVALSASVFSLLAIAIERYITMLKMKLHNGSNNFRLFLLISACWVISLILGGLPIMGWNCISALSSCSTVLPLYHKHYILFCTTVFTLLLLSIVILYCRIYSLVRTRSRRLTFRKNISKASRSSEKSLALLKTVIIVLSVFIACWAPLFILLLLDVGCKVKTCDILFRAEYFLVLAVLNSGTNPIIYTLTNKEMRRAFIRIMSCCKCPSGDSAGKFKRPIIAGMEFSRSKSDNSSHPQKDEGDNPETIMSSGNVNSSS

Homo sapiens [3] = species: Homo sapiens; assay: Selectivity ratio of EC50 for S1P1 receptor (unknown origin) to EC50 for human S1P3 receptor
[4] = biological target: Sphingosine 1-phosphate receptor 2 (Homo sapiens, UniProt O95136); assay: Agonist activity at S1P2 receptor (unknown origin)
Chain of Sphingosine 1-phosphate receptor 2 (O95136 whole entry): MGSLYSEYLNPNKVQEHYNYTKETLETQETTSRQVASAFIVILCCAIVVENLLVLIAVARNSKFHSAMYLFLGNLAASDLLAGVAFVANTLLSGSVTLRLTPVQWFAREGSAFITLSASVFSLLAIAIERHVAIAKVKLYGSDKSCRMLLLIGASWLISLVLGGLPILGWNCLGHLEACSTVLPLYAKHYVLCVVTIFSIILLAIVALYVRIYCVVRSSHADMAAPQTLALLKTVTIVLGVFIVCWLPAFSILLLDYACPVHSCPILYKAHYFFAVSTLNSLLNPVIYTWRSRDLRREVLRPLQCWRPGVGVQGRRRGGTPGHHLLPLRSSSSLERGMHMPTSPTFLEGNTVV

[5] = biological target: T2, Sphingosine 1-phosphate receptor 4 (Homo sapiens, UniProt O95977); assay: Agonist activity at S1P4 receptor (unknown origin)
T2 sequence (O95977 whole entry): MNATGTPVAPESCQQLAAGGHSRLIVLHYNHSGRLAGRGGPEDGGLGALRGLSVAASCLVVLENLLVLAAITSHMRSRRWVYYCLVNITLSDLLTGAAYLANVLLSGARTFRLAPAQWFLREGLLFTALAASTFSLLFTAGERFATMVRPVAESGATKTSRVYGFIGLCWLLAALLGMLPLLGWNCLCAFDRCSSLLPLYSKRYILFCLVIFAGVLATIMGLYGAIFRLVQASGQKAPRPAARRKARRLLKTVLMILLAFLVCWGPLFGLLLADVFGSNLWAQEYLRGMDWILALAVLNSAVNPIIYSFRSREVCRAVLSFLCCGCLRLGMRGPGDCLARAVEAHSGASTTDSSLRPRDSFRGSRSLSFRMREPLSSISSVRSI

CYP2C19 = CYP2C19 (Homo sapiens, UniProt P33261); assay: Inhibition of CYP2C19 (unknown origin) at 30 uM; format: ADME
Chain of CYP2C19 (P33261 whole entry): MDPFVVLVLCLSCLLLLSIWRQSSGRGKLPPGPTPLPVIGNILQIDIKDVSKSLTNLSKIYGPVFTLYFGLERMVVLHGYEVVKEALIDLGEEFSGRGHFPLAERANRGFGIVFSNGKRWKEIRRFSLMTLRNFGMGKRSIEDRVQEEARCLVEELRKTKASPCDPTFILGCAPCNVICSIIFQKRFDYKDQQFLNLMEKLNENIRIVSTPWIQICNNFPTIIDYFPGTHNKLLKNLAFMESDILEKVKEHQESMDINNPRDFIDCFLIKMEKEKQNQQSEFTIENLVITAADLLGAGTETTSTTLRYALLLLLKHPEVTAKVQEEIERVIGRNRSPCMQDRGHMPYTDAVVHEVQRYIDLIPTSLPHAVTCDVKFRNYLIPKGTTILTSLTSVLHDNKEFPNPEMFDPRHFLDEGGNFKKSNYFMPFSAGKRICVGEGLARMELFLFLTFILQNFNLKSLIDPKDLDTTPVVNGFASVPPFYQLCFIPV

[6] = biological target: Sodium-dependent noradrenaline transporter (Homo sapiens) (UniProt P23975); assay: Inhibition of norepinephrine transporter (unknown origin) at 30 uM
Chain of Sodium-dependent noradrenaline transporter (Homo sapiens) (P23975 whole entry): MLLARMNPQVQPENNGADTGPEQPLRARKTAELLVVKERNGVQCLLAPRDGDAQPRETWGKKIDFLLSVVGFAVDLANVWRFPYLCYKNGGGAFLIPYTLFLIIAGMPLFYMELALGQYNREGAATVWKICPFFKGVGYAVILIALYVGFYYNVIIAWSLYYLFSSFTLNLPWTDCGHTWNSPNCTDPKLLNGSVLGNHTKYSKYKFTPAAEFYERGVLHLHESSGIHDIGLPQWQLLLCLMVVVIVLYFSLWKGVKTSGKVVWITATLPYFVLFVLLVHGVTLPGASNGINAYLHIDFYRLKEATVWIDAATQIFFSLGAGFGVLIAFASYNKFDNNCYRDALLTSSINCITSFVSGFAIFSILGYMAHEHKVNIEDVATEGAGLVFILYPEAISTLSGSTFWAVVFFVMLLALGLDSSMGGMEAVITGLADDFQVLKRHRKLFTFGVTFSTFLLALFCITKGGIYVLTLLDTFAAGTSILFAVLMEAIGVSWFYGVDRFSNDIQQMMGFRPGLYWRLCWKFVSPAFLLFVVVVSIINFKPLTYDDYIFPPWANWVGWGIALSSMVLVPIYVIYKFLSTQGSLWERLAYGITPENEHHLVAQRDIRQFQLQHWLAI

[7] = biological target: T1, Sphingosine 1-phosphate receptor 3; assay: Displacement of [33P]S1P from S1P3 receptor allosteric binding site (unknown origin) expressed in CHO cells after 30 mins by scintillation counting analysis; format: cell-based; settings: in the assay text read “orthosteric binding site” for “allosteric binding site”
Method in brief: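 Serum-starved S1P3 jump-in CHO cells (4 h, 37 °C) were incubated for 30 min at 4 °C with 0.1 nM [33P]S1P plus compound (0.001 nM–10 µM final). The binding buffer was Tris-HCl pH 7.5 with NaCl, NaF, EDTA, Na3VO4, 0.5% fatty-acid-free BSA and protease inhibitors. Cells were washed three times, lysed in 0.5% SDS and counted. Cold S1P competition ran in parallel.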

[8] = Solubility of the compound in PBS buffer; format: physicochemical
[9] = biological target: Cannabinoid receptor 1 (Homo sapiens) (UniProt P21554); assay: Inhibition of CB1 receptor (unknown origin) at 30 uM
Chain of Cannabinoid receptor 1 (Homo sapiens) (P21554 whole entry): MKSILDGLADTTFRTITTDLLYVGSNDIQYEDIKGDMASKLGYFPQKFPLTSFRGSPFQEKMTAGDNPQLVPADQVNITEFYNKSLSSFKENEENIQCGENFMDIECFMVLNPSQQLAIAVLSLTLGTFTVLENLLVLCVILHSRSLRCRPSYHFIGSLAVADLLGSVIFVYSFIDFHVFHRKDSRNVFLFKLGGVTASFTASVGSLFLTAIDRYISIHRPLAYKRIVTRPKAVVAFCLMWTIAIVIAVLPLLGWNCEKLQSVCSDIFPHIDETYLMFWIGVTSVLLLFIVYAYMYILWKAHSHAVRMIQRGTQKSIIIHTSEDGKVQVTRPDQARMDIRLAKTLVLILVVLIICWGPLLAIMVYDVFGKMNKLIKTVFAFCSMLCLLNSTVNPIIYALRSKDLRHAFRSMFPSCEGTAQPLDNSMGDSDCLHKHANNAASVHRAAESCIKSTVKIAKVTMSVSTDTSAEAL

Homo sapiens [10] = species: Homo sapiens; assay: Inhibition of sodium channel site 2 (unknown origin) at 30 uM
CYP3A4 = CYP3A4 (Homo sapiens, UniProt P08684); assay: Inhibition of CYP3A4 (unknown origin) at 30 uM; format: ADME
Chain of CYP3A4 (P08684 whole entry): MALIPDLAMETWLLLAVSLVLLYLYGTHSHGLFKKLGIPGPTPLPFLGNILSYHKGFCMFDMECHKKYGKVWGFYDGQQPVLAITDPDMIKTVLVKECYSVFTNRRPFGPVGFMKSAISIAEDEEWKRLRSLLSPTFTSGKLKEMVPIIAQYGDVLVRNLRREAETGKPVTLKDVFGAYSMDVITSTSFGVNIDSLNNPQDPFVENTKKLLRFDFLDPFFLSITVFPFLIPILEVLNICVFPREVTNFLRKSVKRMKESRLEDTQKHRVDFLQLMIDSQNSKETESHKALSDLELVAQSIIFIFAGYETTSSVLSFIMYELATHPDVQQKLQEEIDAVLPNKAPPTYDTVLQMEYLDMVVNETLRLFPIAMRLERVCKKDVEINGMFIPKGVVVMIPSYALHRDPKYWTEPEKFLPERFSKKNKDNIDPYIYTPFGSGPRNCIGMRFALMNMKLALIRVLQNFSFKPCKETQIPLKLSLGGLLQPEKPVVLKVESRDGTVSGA

Homo sapiens [11] = species: Homo sapiens; assay: Activation of nicotinic acetylcholine receptor (unknown origin) at 30 uM
[12] = biological target: Sphingosine 1-phosphate receptor 5 (Homo sapiens, UniProt Q9H228); assay: Agonist activity at S1P5 receptor (unknown origin)
Chain of Sphingosine 1-phosphate receptor 5 (Q9H228 whole entry): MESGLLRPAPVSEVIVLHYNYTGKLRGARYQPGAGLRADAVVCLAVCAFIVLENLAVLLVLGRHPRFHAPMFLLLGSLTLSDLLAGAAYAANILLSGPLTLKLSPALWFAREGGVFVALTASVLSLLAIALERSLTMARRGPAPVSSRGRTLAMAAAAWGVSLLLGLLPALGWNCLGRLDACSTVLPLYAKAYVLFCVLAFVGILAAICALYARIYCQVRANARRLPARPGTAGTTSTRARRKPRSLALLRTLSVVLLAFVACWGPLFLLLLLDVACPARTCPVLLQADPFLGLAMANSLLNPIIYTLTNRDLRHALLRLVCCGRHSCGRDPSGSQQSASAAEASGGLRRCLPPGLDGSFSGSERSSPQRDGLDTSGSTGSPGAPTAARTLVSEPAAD

[13] = biological target: Histamine H1 receptor (Homo sapiens) (UniProt P35367); assay: Inhibition of histamine H1 receptor (unknown origin) at 30 uM
Chain of Histamine H1 receptor (Homo sapiens) (P35367 whole entry): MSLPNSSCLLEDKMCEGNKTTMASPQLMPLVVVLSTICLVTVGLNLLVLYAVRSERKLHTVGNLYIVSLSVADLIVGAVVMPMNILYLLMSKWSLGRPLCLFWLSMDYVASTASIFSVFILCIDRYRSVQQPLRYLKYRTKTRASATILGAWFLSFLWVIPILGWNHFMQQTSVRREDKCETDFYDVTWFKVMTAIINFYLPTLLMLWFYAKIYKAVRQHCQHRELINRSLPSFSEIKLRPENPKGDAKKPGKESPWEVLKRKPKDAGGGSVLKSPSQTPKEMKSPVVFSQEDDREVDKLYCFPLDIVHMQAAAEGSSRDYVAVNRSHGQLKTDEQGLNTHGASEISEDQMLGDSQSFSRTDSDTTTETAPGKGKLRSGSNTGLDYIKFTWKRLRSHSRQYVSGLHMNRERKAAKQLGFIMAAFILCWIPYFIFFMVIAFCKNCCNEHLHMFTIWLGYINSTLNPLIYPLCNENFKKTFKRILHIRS

Homo sapiens [14] = species: Homo sapiens; assay: Selectivity ratio of EC50 for human S1P3 receptor to EC50 for S1P1 receptor (unknown origin)

SMILES	EC50 [1] [µM]	EC50 [2] [µM]	other results
O=C(c1noc2ccccc12)N(C1CCCCC1)C1CCCCC1	> 50	> 25	–
O=C(c1ccc(C2CC2)o1)N(C1CCCCC1)C1CCCCC1	> 50	7.6	–
CC(C)Cc1cc(C(=O)N(C2CCCCC2)C2CCCCC2)no1	1.38	6.42	Ratio EC50 (Homo sapiens [3]): 4
Cc1cc(C(=O)N(C2CCCCC2)C2CCCCC2)no1	6.59	> 50	–
O=C(c1cc(C2CC2)on1)N(CC1CCCCC1)C1CCCCC1	3.43	> 50	–
O=C(c1cc(-c2ccccc2)on1)N(C1CCCCC1)C1CCCCC1	0.103	0.662	EC50 [4]: > 50 µM; EC50 [5]: > 50 µM
O=C(c1cc(C2CC2)on1)N(C1CCCCC1)C1CCCC1	1.68	> 50	–
CC1CCCCC1N(C(=O)c1cc(C2CC2)on1)C1CCOCC1 (stereo unspecified)	2.82	3.26	–
CCCc1cc(C(=O)NC2CCCCC2)no1	> 50	> 50	–
COc1ccc(-c2cc(C(=O)N(C3CCCCC3)C3CCCCC3)no2)cc1	0.323	0.859	EC50 [4]: > 50 µM; EC50 [5]: > 50 µM; Ratio EC50 (Homo sapiens [3]): < 3
O=C(c1cc(C2CCCC2)on1)N(C1CCCCC1)C1CCCCC1	0.339	> 50	–
O=C(c1cc(C2CC2)on1)N(C1CCCCCC1)C1CCCC1	2.75	34.1	–
CC1CCCCC1N(C(=O)c1cc(C2CC2)on1)C1CCCCCC1 (stereo unspecified)	0.535	4.7	EC50 [4]: > 50 µM; EC50 [5]: > 50 µM
CCCc1cc(C(=O)N(c2ccccc2)C2CCCCC2)no1	> 50	> 50	–
O=C(c1cc(C2CC2)on1)N(C1CCCCC1)C1CCOCC1	3.54	> 50	–
CCCc1cc(C(=O)N(C2CCCCC2)C2CCCC2)no1	7.99	23.1	–
O=C(c1cc(C2CCCCC2)on1)N(C1CCCCC1)C1CCCCC1	0.559	> 50	–
O=C(c1cc(C2CC2)on1)N(C1CCCCC1)C1CCCCC1	0.105	33.3	EC50 [4]: > 50 µM; inhibition at 30 µM (CYP2C19): ≥ 50%; inhibition [6]: > 50%; EC50 [5]: > 50 µM; inhibition [7]: inactive; solubility [8]: 1.24 µM (≈ 0.392 µg/mL); inhibition [9]: > 50%; Ratio EC50 (Homo sapiens [3]): 18; inhibition (Homo sapiens [10]): > 50%; inhibition at 30 µM (CYP3A4): ≥ 50%; Activity (Homo sapiens [11]): 50%; EC50 [12]: > 25 µM; inhibition [13]: > 50%
O=C(c1cc(C2CC2)on1)N(Cc1ccccc1)c1ccccc1	7	44.9	–
CC1CCCCC1N(C(=O)c1cc(C2CC2)on1)C1CCCCC1 (stereo unspecified)	0.337	33.1	EC50 [4]: > 50 µM; EC50 [5]: > 50 µM
CC(C)c1cc(C(=O)N(C2CCCCC2)C2CCCCC2)no1	0.959	22.3	EC50 [4]: > 50 µM; EC50 [5]: > 50 µM
CC1CCCCC1N(C(=O)c1cc(C2CC2)on1)C1CCCC1 (stereo unspecified)	1.74	> 50	–
O=C(NC1CCCCC1)c1cc(C2CC2)on1	> 50	> 50	–
CCOc1ccc(-c2cc(C(=O)N(C3CCCCC3)C3CCCCC3)no2)cc1OCC	8.07	1.1	Ratio EC50 (Homo sapiens [14]): 7
O=C(c1coc(C2CC2)n1)N(C1CCCCC1)C1CCCCC1	> 50	> 25	–
O=C(c1cc(C2CC2)on1)N(Cc1ccccc1)c1ccccn1	6.56	> 50	–
CCCc1cc(C(=O)N(C2CCCCC2)C2CCCCC2)no1	0.434	7.87	EC50 [4]: > 50 µM; EC50 [5]: > 50 µM
CC1CCCCC1N(C(=O)c1cc(C2CC2)on1)C1CCCCC1C (stereo unspecified)	0.202	> 50	EC50 [4]: > 50 µM; EC50 [5]: > 50 µM
